Compounds with a hit are over-represented: about 0.58% of the library has one in this group of screens.
TRPML3 ag: human TRPML3 channel agonists, primary screen, cell-based, HEK293 TRPML3-YFP, Fluo-8 calcium fluorescence, 3 µM; Mucolipin-3 (Homo sapiens), Q8TDD5; 100% = the carbachol control signal; activation, % at 3 µM; 0.29% of 220,000 active;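 active = activation above its plate's cutoff, the mean activation of the plate's test wells plus 3 SD, cut at about 12% in these data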
Target sequence (Q8TDD5 whole entry, looked up): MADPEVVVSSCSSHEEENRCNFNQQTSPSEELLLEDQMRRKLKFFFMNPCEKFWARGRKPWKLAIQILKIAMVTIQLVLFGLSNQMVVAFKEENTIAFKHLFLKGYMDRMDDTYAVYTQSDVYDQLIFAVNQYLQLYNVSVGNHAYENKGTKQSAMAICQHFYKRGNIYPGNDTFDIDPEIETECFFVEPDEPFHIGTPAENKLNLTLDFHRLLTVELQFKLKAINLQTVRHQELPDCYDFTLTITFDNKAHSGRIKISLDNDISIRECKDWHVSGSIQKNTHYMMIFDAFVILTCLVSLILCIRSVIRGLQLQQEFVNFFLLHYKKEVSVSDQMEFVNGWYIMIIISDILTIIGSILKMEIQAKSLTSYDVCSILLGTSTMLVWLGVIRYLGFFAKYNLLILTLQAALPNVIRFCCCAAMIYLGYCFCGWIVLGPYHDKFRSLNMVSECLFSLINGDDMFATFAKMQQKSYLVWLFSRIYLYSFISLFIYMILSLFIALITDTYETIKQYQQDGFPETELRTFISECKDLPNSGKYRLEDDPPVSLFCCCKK
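Test system: TRPML3-YFP stable HEK293 cells. Doses: single point at 3 µM. Incubation: dye loading 1 h 37 °C then 30 min ambient, 125 s read. Signal: Fluo-8 calcium dye fluorescence, ex 470-495, em 515-575 nm. Measure: percent activation from peak-to-basal fluorescence ratio, scaled between DMSO and carbachol.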
V1R ag counter: agonists of human V1a receptor, primary screen, counter-screen for OXTR agonist project, fluorescence, CHO-V1R cells; Vasopressin V1a receptor (Homo sapiens), P37288; Fluo-8 calcium fluorescence, agonist mode; 0% DMSO, 100% 3 nM vasopressin; activation, % at 3 µM; 0.25% of 320,000 active; AID 2797, 2010;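 active = activation above the mean activation of all tested compounds plus 3 SD, per screening run, cut at about 20% in these data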;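 also: signal is peak over basal fluorescence ratio across a 100 second FLIPR read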
zfTRPN1 agonist: zebrafish TRPN1 channel agonists, primary screen, cell-based, HEK293, calcium fluorescence; activation, % at 3 µM; 0.18% of 220,000 active; HEK293 zebrafish TRPN1-YFP, Fluo-8 calcium fluorescence; 100% = response to 87 µM carbachol; AID 1424, 2008;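 active = activation above its plate's cutoff, the mean activation of test wells on that plate plus 3 SD, cut at about 19% in these data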
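Material: zebrafish TRPN1-YFP in HEK293 cells. Doses: one dose of 3 µM, 0.3% DMSO. Incubation: dye 1 h 37 °C plus 30 min RT. Measured by: intracellular calcium fluorescence with Fluo-8.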
OXTR ag: human OXTR agonists, primary screen, fluorescence, CHO-OTR cells, Fluo-8 calcium | Oxytocin receptor (Homo sapiens), P30559 | Fluo-8 calcium fluorescence; normalized: DMSO 0%, oxytocin 100% | activation, % at 3 µM | 0.32% of 320,000 active | AID 2435, 2010;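 active = activation above the mean of all tested compounds plus 3 SD, cutoff set per screening run, cut at about 20% in these data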;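 also: peak over basal fluorescence ratio from a 100 s FLIPR kinetic read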
OXTR potentiator: human OXTR potentiators, primary screen, fluorescence, CHO-OTR cells, Fluo-8 calcium; Oxytocin receptor (Homo sapiens), P30559; Fluo-8 calcium fluorescence, potentiator mode; 0% = oxytocin EC15, 100% = EC100; activation, % at 3 µM; 0.061% of 320,000 active;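 active = activation above that plate's cutoff, the mean activation of tested compounds plus 3 SD, cut at about 6.6% in these data, passing the limit was not always enough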
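Replication – single well per compound, singlicate · Assay system – CHO cell line stably expressing human OTR · Timing – 6 min pre-incubation, 100 s read · Measure – normalized max/min fluorescence ratio, % activation · Doses – 3.0 µM, one dose · Detection – Fluo-8 calcium dye fluorescence · Probe or stimulus – oxytocin near EC15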
Of the large screens only hits and unclear results are named; the others gave an inactive call.

O=C(NCc1ccco1)c1sc(=S)n2c1[nH]c(=O)c1ccccc12	V1R ag counter 21.1, OXTR ag 24.2
O=C(CN1C(=O)C2C3CC(C(Br)C3Br)C2C1=O)N1CCOCC1 (stereo not given)	none
O=C(NNC(=S)NC(=O)c1ccc(Br)cc1)c1cccc([N+](=O)[O-])c1	V1R ag counter 63.7, OXTR ag 31.4 (no result: TRPML3 ag, zfTRPN1 agonist)
Cc1cc(S(=O)(=O)Nc2ccc(C(=O)NCC3(N(C)C)CCCCC3)cc2)ccc1F	none (no result: TRPML3 ag, zfTRPN1 agonist)
Cn1cc(-c2ccccc2C(N)=O)c(=O)c2cc(Cl)ccc21	none
CC1(c2ccc(OC(F)F)cc2)NC(=O)N(CC(=O)Nc2ccccc2)C1=O (stereo not given)	V1R ag counter 32.2, OXTR ag 46.5 (no result: TRPML3 ag, zfTRPN1 agonist)
O=c1ccc2[n+]([O-])c3ccc(O)cc3oc-2c1	TRPML3 ag 27, zfTRPN1 agonist 48 (no result: V1R ag counter, OXTR ag, OXTR potentiator)
COC(CNC(=O)c1cn(C)c2ccc(S(=O)(=O)N3CCOCC3)cc2c1=O)OC	none (no result: TRPML3 ag, zfTRPN1 agonist)
Nc1nc(Nc2cccc(F)c2)nc(NCCO)c1[N+](=O)[O-]	OXTR potentiator 12.2
CCCN1C(=O)/C(=C/c2c(NCCCOCC)nc3c(C)cccn3c2=O)SC1=S	none (no result: V1R ag counter, OXTR ag, OXTR potentiator)
Cc1ccc(SCC(=O)O/N=C(\N)c2cccc([N+](=O)[O-])c2)cc1	none
COc1ccccc1N=C1NC(=O)/C(=C/c2ccc(N(C)C)cc2)S1	V1R ag counter 24.5, OXTR ag 24.7 (no result: TRPML3 ag, zfTRPN1 agonist)
CCOc1ccc2nc(Cl)c(CN(C(C)=O)C3CCCCC3)cc2c1	none
CC1(C)CCN2CCC(C)(C)c3c(O)ccc1c32	V1R ag counter 28.2, OXTR ag 24.7 (no result: TRPML3 ag, zfTRPN1 agonist)
COc1ccc(C2(C)NC(=O)N(CC(=O)c3cc(C)n(C4CC4)c3C)C2=O)cc1 (stereo not given)	V1R ag counter 45, OXTR ag 49 (no result: TRPML3 ag, zfTRPN1 agonist)
CS(=O)(=O)c1ccc(C2=C(c3ccccc3)C(=O)OC2)cc1	none (no result: TRPML3 ag, zfTRPN1 agonist)
Cc1nc(NC(=O)c2ccccc2O)sc1C	none (no result: TRPML3 ag, zfTRPN1 agonist)
Cc1cc2nc(/C(C#N)=C\c3ccc(-c4ccccc4C(=O)O)o3)[nH]c2cc1C	none (no result: TRPML3 ag, zfTRPN1 agonist)
S=C(NCc1ccncc1)Nc1ccc(Cl)cc1	none
Cn1cccc1/C=C1\CCC/C(=C\c2cccn2C)C1=O	V1R ag counter 44, OXTR ag 75
CCc1cc(C(=O)N(CC(C)C)c2c(N)n(Cc3ccccc3)c(=O)[nH]c2=O)sc1C	none (no result: TRPML3 ag, zfTRPN1 agonist)
CCC(NC(=O)Nc1nnc(C(F)(F)F)s1)(C(F)(F)F)C(F)(F)F	TRPML3 ag 23.3, zfTRPN1 agonist 26.5
O=C(O)c1ccccc1-c1c2cc(I)c(=O)c(I)c-2oc2c(I)c(O)c(I)cc12	V1R ag counter 205, OXTR ag 232 (no result: TRPML3 ag, zfTRPN1 agonist)
CCCCCCn1c(=O)[nH]c2nc3cc(N)ccc3nc2c1=O	TRPML3 ag 45.7, V1R ag counter 74.0, zfTRPN1 agonist 37.1, OXTR ag 95.7
COc1cccc(CN2CC(C(=O)N3CCN(C(C)C)CC3)CCC2=O)c1 (stereo not given)	none (no result: TRPML3 ag, zfTRPN1 agonist)
c1ccc2sc(C3CCN(Cc4nnnn4Cc4ccc5c(c4)OCO5)CC3)nc2c1	none
COc1ccc(Cl)cc1N(CC(=O)N1CCCC1)S(=O)(=O)c1ccc(C)cc1	none (no result: TRPML3 ag, zfTRPN1 agonist)
O=C(NC(=S)NNC(=O)c1ccccc1O)c1ccc(F)cc1	V1R ag counter 32, OXTR ag 34 (no result: TRPML3 ag, zfTRPN1 agonist)
COc1cc(/C=C2\SC(=S)N(Nc3ccccc3)C2=O)ccc1O	TRPML3 ag 14.0, V1R ag counter 24.4, zfTRPN1 agonist 24.6, OXTR ag 57.6
CCCCCCCCCCOC(=O)Cn1c(COc2ccccc2)[n+](C)c2ccccc21	V1R ag counter 53, OXTR ag 27 (no result: TRPML3 ag, zfTRPN1 agonist)
CC(/C=C/c1ccc(N(C)C)cc1)=N\N=C(/N)SC1CC(=O)N(c2ccc(C(=O)O)cc2)C1=O (stereo not given)	none
O=C(CCC(=O)OCC(F)(F)C(F)F)Nc1ccc(Cl)cc1	none
COC(=O)C(C(=O)OC)=C(/C=C/N(C)C)N(C)C	none
CCN1C(=O)c2cccc3c(S(=O)(=O)Nc4ccccc4OC)ccc1c23	TRPML3 ag 123.0, zfTRPN1 agonist 46.4
COc1ccc(NC(=O)CNS(=O)(=O)c2cccs2)cc1	none
COc1cc(C(=O)NC(=S)NNC(=O)c2cnccn2)cc(OC)c1OC	none
CCN(CC)c1ccc(/C=C2\SC(=O)N(C(C)C)C2=O)o1	zfTRPN1 agonist 40
Cc1c(N=C2SC(CC(=O)Nc3ccccc3)C(=O)N2CCN2CCOCC2)c(=O)n(-c2ccccc2)n1C (stereo not given)	none
O=C(O)c1cccc(-c2ccc(/C=N/Nc3ccc([N+](=O)[O-])cc3)o2)c1	V1R ag counter 34, zfTRPN1 agonist 24, OXTR ag 26
CCOC(=O)CN1C(=O)NC(C)(c2ccc(OC(F)F)cc2)C1=O (stereo not given)	none
Cc1[nH]n(-c2cccc(Cl)c2)c(=O)c1C=NCc1ccco1	none
COc1ccc(CN(C2CCCCC2C)S(=O)(=O)c2ccc(S(=O)(=O)N(C)C)cc2)cc1OC (stereo not given)	TRPML3 ag 144.7, zfTRPN1 agonist 39.0
OC(c1cc(-c2ccc(C(F)(F)F)cc2)nc(C(F)(F)F)c1)C1CCCCN1 (stereo not given)	V1R ag counter 26.2, OXTR ag 22.6
CCCCOc1ccc2c(c1)C(=O)c1cc(O)ccc1-2	none
CCC(=O)c1ccc(OCC(=O)NCCC2=CCCCC2)c(OC)c1	none (no result: TRPML3 ag, zfTRPN1 agonist)
CN1/C(=C\C=C2/SC(=S)NC2=O)C(C)(C)c2ccccc21	TRPML3 ag 19.4, V1R ag counter 100.0, zfTRPN1 agonist 32.8, OXTR ag 123.0
COc1cc(/C=C/C(O)=C/C(=O)/C=C/c2ccc(O)cc2)ccc1O	V1R ag counter 20.8, OXTR ag 21.7 (no result: TRPML3 ag, zfTRPN1 agonist)
Oc1ccc(C[C@H]2CNCCN2CCC23CC4CC(CC(C4)C2)C3)cc1	none (no result: TRPML3 ag, zfTRPN1 agonist)
COc1ccc([C@@H]2[C@@H]3C(=O)N(C(C)(C)C)C(=O)[C@@H]3[C@]3(CC(C)C)C(=O)N(c4ccccc4)C(=O)N23)cc1	none (no result: TRPML3 ag, zfTRPN1 agonist)
O=C(C1CCN(c2ncnc3c2nc2n3CCCCC2)CC1)N1CCN(c2ccccc2F)CC1	none (no result: TRPML3 ag, zfTRPN1 agonist)
N#C/C(=N\Nc1cccc(C(F)(F)F)c1)C(=O)c1ccsc1	TRPML3 ag 14, zfTRPN1 agonist 24
COc1ccc(C(c2c(O)ccc3ccccc23)N2CCOCC2)c(OC)c1 (stereo not given)	none
